Measurements pooled from the literature.
Lines come from different studies, so protocols differ.
Cell line: PC-9
Effect on: cell growth or viability
Time: 72 h

| Structure (SMILES) | test | setting | quantity | value |
| --- | --- | --- | --- | --- |
| O=C(Nc1ccc(Cl)cc1)Nc1ccc(-c2cn(Cc3ccc(Br)cc3)nn2)cc1 | CCK-8 | 20 µM | viability | 71.5% |
| CCCn1cnc2ccc(-c3ccc4sc(NC(=O)Nc5ccc(F)cc5)nc4c3)cc2c1=O | MTT | – | IC50 | 1.51 µM |
| COc1ccc(N(Cc2csc(-c3ccc(C)cc3)n2)C(=O)CCCCCC(=O)NO)cc1 | MTT | – | IC50 | 0.46 µM |
| O=C(Nc1ccc(F)cc1)Nc1nc2cc(-c3ccc4ncn(CC5CC5)c(=O)c4c3)ccc2s1 | MTT | – | IC50 | > 20 µM |
| COc1ccc(NC(=O)Nc2cccc(-c3cn(Cc4ccc(Cl)cc4)nn3)c2)cc1 | CCK-8 | 50 µM | viability | 89.5% |
| O=C(Nc1ccc(F)cc1)Nc1nc2cc(-c3ccc4ncn(CC(=O)N5CCOCC5)c(=O)c4c3)ccc2s1 | MTT | – | IC50 | > 20 µM |
| COc1ccc(NC(=O)Nc2ccc(-c3cn(Cc4ccc(C)cc4)nn3)cc2)cc1 | CCK-8 | 20 µM | viability | 87.1% |
| O=C(NCc1cn(Cc2ccc(Cl)cc2)nn1)Nc1ccccc1Br | CCK-8 | 50 µM | viability | 127% |
| COc1ccc(NC(=O)NCc2cn(Cc3ccc(Cl)cc3)nn2)cc1 | CCK-8 | 20 µM | viability | 96.2% |
| COc1ccc(NC(=O)Nc2nc3cc(-c4ccc5ncn(Cc6ccccc6)c(=O)c5c4)ccc3s2)cc1 | MTT | – | IC50 | > 20 µM |
| O=C(Nc1cccc(-c2cn(Cc3ccc(Br)cc3)nn2)c1)Nc1ccccc1Br | CCK-8 | 50 µM | viability | 92.6% |
| COc1ccc(NC(=O)Nc2ccc(-c3cn(Cc4ccc(Cl)cc4)nn3)cc2)cc1 | CCK-8 | 20 µM | viability | 91% |
| O=C(NCc1cn(Cc2ccc(Br)cc2)nn1)Nc1ccccc1Br | CCK-8 | 20 µM | viability | 99.2% |
| CCCCn1cnc2ccc(-c3ccc4sc(NC(=O)Nc5ccc(F)cc5)nc4c3)cc2c1=O | MTT | – | IC50 | 6.17 µM |
| O=C(Nc1ccc(-c2cn(Cc3ccc(Cl)cc3)nn2)cc1)Nc1ccccc1Br | CCK-8 | 50 µM | viability | 103% |
| COc1ccc(NC(=O)Nc2ccc(-c3cn(Cc4ccc(Br)cc4)nn3)cc2)cc1 | CCK-8 | 20 µM | viability | 93% |
| O=C(Nc1ccc(Cl)cc1)Nc1nc2cc(-c3ccc4ncn(CCN5CCOCC5)c(=O)c4c3)ccc2s1 | MTT | – | IC50 | > 20 µM |
| O=C(Nc1ccc(Cl)cc1)Nc1cccc(-c2cn(Cc3ccc(Cl)cc3)nn2)c1 | CCK-8 | 20 µM | viability | 95.4% |
| COc1ccc(NC(=O)Nc2cccc(-c3cn(Cc4ccc(C)cc4)nn3)c2)cc1 | CCK-8 | 50 µM | viability | 92.6% |
| COc1ccc(N(Cc2csc(-c3ccccc3)n2)C(=O)CCCCCC(=O)NO)cc1 | MTT | – | IC50 | 0.53 µM |
